# Data reported in ChEMBL document CHEMBL1124413, “Quinazoline antifolate thymidylate synthase inhibitors: nitrogen, oxygen, sulfur, and chlorine substituents in the C2 position” (J Med Chem, 1989).
# Assays:
# L1210 = experiment: Tested for inhibition of L1210 mouse leukemia cell growth in culture; format: functional, cell-based
# In short: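 L1210 mouse leukemia cells were grown in culture with the test agent. The result was expressed as IC50, the concentration that inhibits cell growth by 50%.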
# [1] = Compound was tested for its solubility in 0.20 M aqueous NaH2PO4 initially at pH 7; format: ADME; details: 0.20 M aqueous NaH2PO4, pH 7
# [2] = Compound was tested for its solubility in 0.01 M aqueous NaH2PO4 initially at pH 7; format: ADME; details: 0.01 M aqueous NaH2PO4, pH 7
# In short: (§1)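 Compound was dissolved to saturation in 0.01 M aqueous NaH2PO4 adjusted initially to pH 7. Solubility was reported as mg/mL, and the pH reached by the saturated solution was recorded.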
# [3] = pH attained by the compound at saturation after dissolving in 0.01 M aqueous NaH2PO4 initially at pH 7; format: ADME; details: buffer; in short: as §1
# [4] = pH attained by the compound at saturation after dissolving in 0.20 M aqueous NaH2PO4 initially at pH 7; format: ADME; details: buffer
# Dihydrofolate reductase = target: T1, Dihydrofolate reductase (Homo sapiens, UniProt P00374); experiment: Effect against dihydrofolate reductase (DHFR)
# T1 sequence (P00374 whole entry): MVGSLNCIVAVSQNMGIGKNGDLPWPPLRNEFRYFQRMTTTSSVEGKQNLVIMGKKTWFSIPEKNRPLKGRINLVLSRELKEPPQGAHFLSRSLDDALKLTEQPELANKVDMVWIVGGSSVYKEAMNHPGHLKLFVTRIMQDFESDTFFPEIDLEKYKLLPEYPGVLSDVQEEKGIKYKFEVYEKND
IC50 (L1210) [µM],SMILES,also measured
100,C#CCN(Cc1ccc2nc(OCCOC)nc(O)c2c1)c1ccc(C(=O)NC(CCC(=O)O)C(=O)O)cc1 (stereo not drawn),
> 100,C#CCN(Cc1ccc2nc(Oc3ccccc3)nc(O)c2c1)c1ccc(C(=O)NC(CCC(=O)O)C(=O)O)cc1 (stereo not drawn),
13,C#CCN(Cc1ccc2nc(SC)nc(O)c2c1)c1ccc(C(=O)NC(CCC(=O)O)C(=O)O)cc1 (stereo not drawn),
17,COc1nc(O)c2cc(CN(CCF)c3ccc(C(=O)NC(CCC(=O)O)C(=O)O)cc3)ccc2n1 (stereo not drawn),
> 100,C#CCN(Cc1ccc2nc(OCC)nc(O)c2c1)c1ccc(C(=O)NC(CCC(=O)O)C(=O)O)cc1 (stereo not drawn),
> 100,C#CCN(Cc1ccc2nc(-n3ccnc3)nc(O)c2c1)c1ccc(C(=O)NC(CCC(=O)O)C(=O)O)cc1 (stereo not drawn),
> 100,C#CCN(Cc1ccc2nc(N(C)C)nc(O)c2c1)c1ccc(C(=O)NC(CCC(=O)O)C(=O)O)cc1 (stereo not drawn),
7,COc1nc(O)c2cc(CN(C)c3ccc(C(=O)NC(CCC(=O)O)C(=O)O)cc3)ccc2n1 (stereo not drawn),
> 100,C#CCN(Cc1ccc2nc(NCC(=O)O)nc(O)c2c1)c1ccc(C(=O)NC(CCC(=O)O)C(=O)O)cc1 (stereo not drawn),
1.9,C#CCN(Cc1ccc2nc(OC)nc(O)c2c1)c1ccc(C(=O)NC(CCC(=O)O)C(=O)O)cc1 (stereo not drawn),solubility [1]: 6.6 mg/mL; solubility [2]: 1.2 mg/mL; pH [3]: 4.93; pH [4]: 5.67
> 100,C#CCN(Cc1ccc2nc(NCCN(C)C)nc(O)c2c1)c1ccc(C(=O)NC(CCC(=O)O)C(=O)O)cc1 (stereo not drawn),
3.4,C#CCN(Cc1ccc2[nH]c(N)nc(=O)c2c1)c1ccc(C(=O)NC(CCC(=O)O)C(=O)O)cc1 (stereo not drawn),solubility [1]: 0.06 mg/mL; solubility [2]: 0.05 mg/mL; pH [3]: 5.76; pH [4]: 6.78
6.4,COc1nc(O)c2cc(CNc3ccc(C(=O)NC(CCC(=O)O)C(=O)O)cc3)ccc2n1 (stereo not drawn),Ki (Dihydrofolate reductase): ~0.6 µM
47,C#CCN(Cc1ccc2nc(NCCO)nc(O)c2c1)c1ccc(C(=O)NC(CCC(=O)O)C(=O)O)cc1 (stereo not drawn),
80,COc1nc(O)c2cc(CN(CCCO)c3ccc(C(=O)NC(CCC(=O)O)C(=O)O)cc3)ccc2n1 (stereo not drawn),
67,C#CCN(Cc1ccc2nc(Cl)nc(O)c2c1)c1ccc(C(=O)NC(CCC(=O)O)C(=O)O)cc1 (stereo not drawn),
24,C#CCN(Cc1ccc2nc(NC)nc(O)c2c1)c1ccc(C(=O)NC(CCC(=O)O)C(=O)O)cc1 (stereo not drawn),
16,C=CCN(Cc1ccc2nc(OC)nc(O)c2c1)c1ccc(C(=O)NC(CCC(=O)O)C(=O)O)cc1 (stereo not drawn),
97,C#CCN(Cc1ccc2nc(NCCN)nc(O)c2c1)c1ccc(C(=O)NC(CCC(=O)O)C(=O)O)cc1 (stereo not drawn),
7.3,COc1nc(O)c2cc(CN(CCO)c3ccc(C(=O)NC(CCC(=O)O)C(=O)O)cc3)ccc2n1 (stereo not drawn),
60,C#CCN(Cc1ccc2nc(S)nc(O)c2c1)c1ccc(C(=O)NC(CCC(=O)O)C(=O)O)cc1 (stereo not drawn),
> 100,C#CCN(Cc1ccc2nc(NCC)nc(O)c2c1)c1ccc(C(=O)NC(CCC(=O)O)C(=O)O)cc1 (stereo not drawn),
> 100,C#CCN(Cc1ccc2nc(OCCO)nc(O)c2c1)c1ccc(C(=O)NC(CCC(=O)O)C(=O)O)cc1 (stereo not drawn),
12,CCN(Cc1ccc2nc(OC)nc(O)c2c1)c1ccc(C(=O)NC(CCC(=O)O)C(=O)O)cc1 (stereo not drawn),
